Assay results: article PMC9290503 (British Journal of Clinical Pharmacology, 2021)

How the values were obtained:
[1] = Study 1001 single-dose urine pharmacokinetics; type: in vivo, human; conditions: for Aet, mean (CV%) / CLR, mean (CV%) / fe,t, mean (CV%): urine, Study 1001
[2] = Study 1003 MRD cohorts plasma pharmacokinetics; type: in vivo, human; conditions: for AUC0–24, mean (CV%) / AUC0–∞, mean (CV%) / C max, mean (CV%) / t max, median (range) / t ½z, mean (CV%): plasma
[3] = Safety and tolerability, Study 1003; type: in vivo, human
Method in brief: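 Healthy women received placebo or test compound once daily for 10 days (20–160 mg, double-blind), including one 20 mg cohort of four Japanese women. Monitored AEs, physical and neurological exams, vital signs, flagged clinical labs, pregnancy and 12-lead ECG. TEAEs counted from first dose to 30 days after the last dose. Follow-up to day 70 (±2).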

[4] = preliminary toxicology studies in animals; no reference given; cited from earlier work
[5] = 20 mg q.d., non‐Japanese, Day 1
[6] = 20 mg q.d., non‐Japanese, Day 10
[7] = 60 mg q.d., non‐Japanese, Day 1
[8] = 60 mg q.d., non‐Japanese, Day 10
[9] = 160 mg q.d., non‐Japanese, Day 1
[10] = 160 mg q.d., non‐Japanese, Day 10
[11] = 20 mg q.d. 10 days, Japanese (n = 3)
[12] = 20 mg q.d. 10 days, non‐Japanese (n = 6)
[13] = 60 mg q.d. 10 days, non‐Japanese (n = 6)
[14] = 160 mg q.d. 10 days, non‐Japanese (n = 3)
[15] = MRD, TAK‐418 all participants (n = 18)

## Cl.O=C(NC1CCOCC1)c1csc([C@@H]2C[C@H]2NCC2CC2)c1 [TAK‐418]
[1]; 20–160 mg dose range, single dose (Tables 3 and 4)
  renal clearance: 5.81 to 8.68 L/h
[1]; after 20–160 mg dosing, single dose (Tables 3 and 4)
  recovered unchanged from urine: 13.3–19.5%
[1]; single oral dose 30 mg, fasted
  Aet, mean (CV%): 5.708 (13.0) mg
  CLR, mean (CV%): 8.683 (16.3) L h^−1
  fe,t, mean (CV%): 19.022 (13.0) %
[1]; single oral dose 40 mg
  Aet, mean (CV%): 5.333 (18.8) mg
  CLR, mean (CV%): 8.173 (38.1) L h^−1
  fe,t, mean (CV%): 13.335 (18.8) %
[1]; single oral dose 60 mg
  Aet, mean (CV%): 11.677 (35.2) mg
  CLR, mean (CV%): 7.242 (13.4) L h^−1
  fe,t, mean (CV%): 19.472 (35.2) %
[1]; within 24 hours
  recovered unchanged from urine: Approximately 20%
[2]; 20 mg q.d.
  PK linearity point estimate, Day 10 AUC0–24 compared with Day 1 AUC0–∞: 1.29
[2]; 20 mg, Day 1
  AUC0–24, Japanese vs non‐Japanese participants: 1.21 fold
[2]; 20 mg, Day 10 steady state
  AUC0–24, Japanese compared with non‐Japanese participants: approximately the same
[2]; 60 mg q.d.
  PK linearity point estimate, Day 10 AUC0–24 compared with Day 1 AUC0–∞: 1.13
[2]; 160 mg q.d.
  PK linearity point estimate, Day 10 AUC0–24 compared with Day 1 AUC0–∞: 1.06
[2]; 20–160 mg q.d.
  mean terminal disposition phase half‐life (t ½z) at steady state: 4.35 to 5.36 h
[2]; Day 10, 20–160 mg q.d.
  median t max at steady state: 1.00 to 1.26 h
[2]; 20 mg q.d., Japanese, Day 1
  AUC0–24, mean (CV%): 610.3 (14.4) h*ng mL^−1
  AUC0–∞, mean (CV%): 619.0 (14.8) h*ng mL^−1
  C max, mean (CV%): 154.7 (6.0) ng mL^−1
  t max, median (range): 1.00 (0.50–1.50) h
[2]; 20 mg q.d., Japanese, Day 10
  AUC0–24, mean (CV%): 677.3 (10.9) h*ng mL^−1
  C max, mean (CV%): 171.3 (6.0) ng mL^−1
  t max, median (range): 1.00 (1.00–1.50) h
  t ½z, mean (CV%): 4.350 (14.4) h
[2]; [5]
  AUC0–24, mean (CV%): 503.3 (32.9) h*ng mL^−1
  AUC0–∞, mean (CV%): 515.3 (33.4) h*ng mL^−1
  C max, mean (CV%): 85.2 (33.8) ng mL^−1
  t max, median (range): 1.75 (1.00–3.00) h
[2]; [6]
  AUC0–24, mean (CV%): 668.2 (34.2) h*ng mL^−1
  C max, mean (CV%): 117.8 (30.1) ng mL^−1
  t max, median (range): 1.26 (1.00–2.00) h
  t ½z, mean (CV%): 4.997 (10.1) h
[2]; [7]
  AUC0–24, mean (CV%): 1445.5 (24.4) h*ng mL^−1
  AUC0–∞, mean (CV%): 1476.7 (25.4) h*ng mL^−1
  C max, mean (CV%): 276.0 (21.6) ng mL^−1
  t max, median (range): 1.50 (1.00–4.00) h
[2]; [8]
  AUC0–24, mean (CV%): 1660.5 (25.4) h*ng mL^−1
  C max, mean (CV%): 307.2 (17.0) ng mL^−1
  t max, median (range): 1.250 (1.00–3.00) h
  t ½z, mean (CV%): 4.923 (17.8) h
[2]; [9]
  AUC0–24, mean (CV%): 3747.3 (6.4) h*ng mL^−1
  AUC0–∞, mean (CV%): 3822.0 (5.7) h*ng mL^−1
  C max, mean (CV%): 679.3 (28.8) ng mL^−1
  t max, median (range): 1.50 (1.00–3.00) h
[2]; [10]
  AUC0–24, mean (CV%): 4058.3 (6.1) h*ng mL^−1
  C max, mean (CV%): 697.7 (14.7) ng mL^−1
  t max, median (range): 1.00 (1.00–1.50) h
  t ½z, mean (CV%): 5.357 (8.7) h
[3]; [11]
  Participants with any TEAE: 1 (33.3) Number (%) of participants
  TEAE Arthropod bite: 0 Number (%) of participants
  TEAE Constipation: 0 Number (%) of participants
  TEAE Decreased appetite: 0 Number (%) of participants
  TEAE Diarrhoea: 0 Number (%) of participants
  TEAE Dizziness: 0 Number (%) of participants
  TEAE Dry mouth: 0 Number (%) of participants
  TEAE Headache: 0 Number (%) of participants
  TEAE Myalgia: 0 Number (%) of participants
  TEAE Nausea: 0 Number (%) of participants
  TEAE Somnolence: 0 Number (%) of participants
  TEAE Vomiting: 0 Number (%) of participants
[3]; [12]
  Participants with any TEAE: 5 (83.3) Number (%) of participants
  TEAE Arthropod bite: 1 (16.7) Number (%) of participants
  TEAE Constipation: 0 Number (%) of participants
  TEAE Decreased appetite: 2 (33.3) Number (%) of participants
  TEAE Diarrhoea: 0 Number (%) of participants
  TEAE Dizziness: 1 (16.7) Number (%) of participants
  TEAE Dry mouth: 0 Number (%) of participants
  TEAE Headache: 4 (66.7) Number (%) of participants
  TEAE Myalgia: 0 Number (%) of participants
  TEAE Nausea: 0 Number (%) of participants
  TEAE Somnolence: 2 (33.3) Number (%) of participants
  TEAE Vomiting: 0 Number (%) of participants
[3]; [13]
  Participants with any TEAE: 6 (100.0) Number (%) of participants
  TEAE Arthropod bite: 1 (16.7) Number (%) of participants
  TEAE Decreased appetite: 1 (16.7) Number (%) of participants
  TEAE Diarrhoea: 1 (16.7) Number (%) of participants
  TEAE Dizziness: 1 (16.7) Number (%) of participants
  TEAE Dry mouth: 1 (16.7) Number (%) of participants
  TEAE Headache: 5 (83.3) Number (%) of participants
  TEAE Myalgia: 2 (33.3) Number (%) of participants
  TEAE Nausea: 4 (66.7) Number (%) of participants
  TEAE Somnolence: 1 (16.7) Number (%) of participants
  TEAE Vomiting: 3 (50.0) Number (%) of participants
[3]; [14]
  Participants with any TEAE: 3 (100.0) Number (%) of participants
  TEAE Arthropod bite: 0 Number (%) of participants
  TEAE Constipation: 0 Number (%) of participants
  TEAE Decreased appetite: 0 Number (%) of participants
  TEAE Diarrhoea: 2 (66.7) Number (%) of participants
  TEAE Dizziness: 0 Number (%) of participants
  TEAE Dry mouth: 2 (66.7) Number (%) of participants
  TEAE Headache: 0 Number (%) of participants
  TEAE Myalgia: 0 Number (%) of participants
  TEAE Nausea: 0 Number (%) of participants
  TEAE Somnolence: 0 Number (%) of participants
  TEAE Vomiting: 0 Number (%) of participants
[3]; MRD cohorts
  laboratory test parameters: No notably abnormal laboratory test parameters
[3]; MRD cohorts (20, 60 or 160 mg q.d.), 15 participants
  participants experiencing TEAEs: 83%
[3]; MRD cohorts, five individuals
  treatment‐related headache: 28%
[3]; MRD cohorts, five participants
  participants with moderate TEAEs: 28%
[3]; MRD cohorts, n = 3
  decreased appetite: 17%
  diarrhoea: 17%
  dry mouth: 17%
  somnolence: 17%
  vomiting: 17%
[3]; MRD cohorts, n = 4
  nausea: 22%
[3]; MRD cohorts, n = 9
  headache: 50%
[3]; MRD cohorts, nine participants
  participants with mild TEAEs: 50%
[3]; MRD cohorts, one participant (headache, 60 mg)
  participants with severe TEAEs: 6%
[3]; MRD cohorts, three individuals
  treatment‐related dry mouth: 17%
[3]; MRD cohorts, twelve participants, all mild
  participants with treatment‐related TEAEs: 67%
[3]; [15]
  Participants with any TEAE: 15 (83.3) Number (%) of participants
  TEAE Arthropod bite: 2 (11.1) Number (%) of participants
  TEAE Constipation: 2 (11.1) Number (%) of participants
  TEAE Decreased appetite: 3 (16.7) Number (%) of participants
  TEAE Diarrhoea: 3 (16.7) Number (%) of participants
  TEAE Dizziness: 2 (11.1) Number (%) of participants
  TEAE Dry mouth: 3 (16.7) Number (%) of participants
  TEAE Headache: 9 (50.0) Number (%) of participants
  TEAE Myalgia: 2 (11.1) Number (%) of participants
  TEAE Nausea: 4 (22.2) Number (%) of participants
  TEAE Somnolence: 3 (16.7) Number (%) of participants
  TEAE Vomiting: 3 (16.7) Number (%) of participants
[3]; SRD 120/160 mg cohort
  treatment‐related TEAEs: Two participants had TEAEs considered to be related to treatment, which were mild in intensity
[3]; SRD 120/160 mg cohort, n = 2
  dizziness: 25%
  headache: 25%
[3]; SRD 120/160 mg cohort, one person
  participants with moderate TEAEs: 13%
[3]; SRD 120/160 mg cohort, three women
  participants with mild TEAEs: 38%
[3]; SRD cohort, 160 mg, Day 30, one participant (13%), more than three times the upper limit of normal
  gamma glutamyl transferase level reached: 315 U/L
[3]; Study 1003
  SAEs, suicidal ideation/behaviour, deaths: no SAEs, suicidal ideation/behaviour or deaths were reported
[3]; current study
  thrombocytopenia AEs: no thrombocytopenia AEs were observed
[3]; daily dosing up to 160 mg
  tolerability: well tolerated
[3]; with TAK‐418 20 mg
  Japanese participants experiencing TEAEs: 33.3%
  non‐Japanese participants experiencing TEAEs: 83%
[4]
  toxicology findings: testicular findings in a single species
